In brackets after ≈: the same amount, converted by molar mass. Activity calls are given as the source filed them. No cut-off for these calls is given here.
What was measured:
[1] = Antiproliferative activity against HLF1 cells assessed as reduction in TGFbeta-induced cell proliferation measured after 48 hrs by CCK8 assay; format: functional, cell-based; conditions: Homo sapiens, HLF1, 48 h
How it was run: (§1)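 HPASMCs grown in high-glucose D-MEM with 20% FBS and HLF1 in D-MEM/F-12 (1:1) with 10% FBS. Cells stimulated with TGF-β (10 ng/mL) at 37 °C, 5% CO2, then exposed to a concentration range for 48 h. CCK-8 added for 4 h and absorbance read at 490 nm. IC50 derived from the curves.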

[2] = Antiproliferative activity against HPASMC assessed as reduction in TGFbeta-induced cell proliferation measured after 48 hrs by CCK8 assay; format: functional, tissue-based; conditions: Homo sapiens, Pulmonary Artery Smooth Muscle Cells; how it was run: as §1
[3] = system: Pulmonary Artery Smooth Muscle Cells; test: Stimulation of sGC in HPASMC assessed as increase in intracellular cGMP level measured after 1 hr in absence of PDE5 inhibitor IBMX and presence of sGC inhibitor ODQ by cGMP-d2/europium cryptate reagent based HTRF assay; format: tissue-based; conditions: Homo sapiens, filed as activator
How it was run: (§2)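 HPASMCs were suspended at 100,000 cells/mL in PBS with 0.2% BSA, with or without 10 µM ODQ. Compounds were added as a 6-point, 10-fold dilution series; the top 2× stock was 200 µM. Incubation was 1 h at room temperature, in triplicate. cGMP-d2 in lysis buffer and europium cryptate were then added for 1 h before HTRF reading. Three independent experiments.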

[4] = system: Pulmonary Artery Smooth Muscle Cells; test: Stimulation of sGC in HPASMC assessed as increase in intracellular cGMP level at 100 uM measured after 1 hr in presence of PDE5 inhibitor IBMX by cGMP-d2/europium cryptate reagent based HTRF assay relative to control; format: tissue-based; conditions: Homo sapiens, filed as activator; how it was run: as §2
[5] = system: Pulmonary Artery Smooth Muscle Cells; test: Stimulation of sGC in HPASMC assessed as increase in intracellular cGMP level at 100 uM measured after 1 hr in presence of PDE5 inhibitor IBMX and sGC inhibitor ODQ by cGMP-d2/europium cryptate reagent based HTRF assay; format: tissue-based; conditions: Homo sapiens; how it was run: as §2
[6] = Antiproliferative activity against HLF1 cells measured after 48 hrs under hypoxic condition by CCK8 assay; format: functional, cell-based; conditions: Homo sapiens, HLF1, 48 h
How it was run: (§3)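 HPASMCs were grown in high-glucose D-MEM with 20% FBS, and HLF1 in D-MEM/F-12 (1:1) with 10% FBS. Cells were seeded for exponential growth, then exposed to a range of compound concentrations for 48 h at 37 °C under hypoxia (1% O2, 5% CO2, 94% N2). CCK-8 was added for 4 h and absorbance read at 490 nm. IC50 came from dose-response curves averaged over three independent experiments.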

[7] = Antiproliferative activity against HPASMC measured after 48 hrs under hypoxic condition by CCK8 assay; format: functional, tissue-based; conditions: Homo sapiens, Pulmonary Artery Smooth Muscle Cells; how it was run: as §3
[8] = molecular target: AMP-activated protein kinase, AMPK (Homo sapiens) (UniProt P54646+O43741+P54619+Q9UGJ0+Q9Y478+Q13131+Q9UGI9); test: Inhibition of AMPK in TGFbeta-induced HPASMC assessed as reduction in cell migration measured after 24 hrs by wound healing assay; format: tissue-based; conditions: Pulmonary Artery Smooth Muscle Cells, dose microM 5-10, time 24.0 hrs
How it was run: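 Wound-healing assay. 5 × 10^4 cells were seeded per well and grown 24 h to near confluence. The monolayer was scratched with a pipette tip and washed with PBS. Cells were then kept in 1% FBS medium with TGF-β (10 ng/mL) or under hypoxia (1% O2, 5% CO2, 94% N2), alone or with compound. Migration ran 24 h at 37 °C, imaged at 0 and 24 h. Mean ± SD from three independent experiments.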

[9] = Solubility of compound in water at pH 7.3; format: physicochemical; conditions: buffer
[10] = Solubility of compound in water at pH 3.5; format: physicochemical; conditions: buffer
[11] = Half life in human liver microsomes at 1.5 uM preincubated for 5 mins followed by NADPH addition and measured up to 45 mins by LC-MS/MS analysis; format: ADME, Microsome; conditions: time <=50 min
How it was run: (§4)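 Liver microsomes (0.75 mg/mL), human or SD rat, in 0.1 M potassium phosphate pH 7.4 with 3.0 mM MgCl2 and 1.5 µM compound, run in duplicate. After 5 min preincubation at 37 °C, reaction started with 3 mM NADPH. Quenched at 0, 5, 15, 30 and 45 min with ice-cold acetonitrile containing internal standard. Ketanserin served as positive control and a no-NADPH buffer incubation as negative control. LC-MS/MS read-out.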

[12] = Half life in Sprague-Dawley rat liver microsomes at 1.5 uM preincubated for 5 mins followed by NADPH addition and measured up to 45 mins by LC-MS/MS analysis; format: ADME, Microsome; conditions: time <=50 min; how it was run: as §4
Rattus norvegicus [13] = test: Inhibition of vascular remodeling activity in Sprague-Dawley rat model of hypoxia-induced pulmonary artery hypertension assessed as right ventricular systolic pressure at 10 mg/kg, po administered daily for 2 weeks by catheter method (reference value: 26.2 mmHg); format: functional
Rattus norvegicus [14] = test: Inhibition of vascular remodeling activity in Sprague-Dawley rat model of hypoxia-induced pulmonary artery hypertension assessed as decrease in ratio of RV/tibial length at 10 mg/kg, po administered daily for 2 weeks; format: functional, organism-based
Rattus norvegicus [15] = test: Inhibition of vascular remodeling activity in Sprague-Dawley rat model of hypoxia-induced pulmonary artery hypertension assessed as increase in body weight at 10 mg/kg, po administered daily for 2 weeks; format: functional, organism-based
Rattus norvegicus [16] = test: Inhibition of vascular remodeling activity in Sprague-Dawley rat model of hypoxia-induced pulmonary artery hypertension assessed as reduction in pulmonary artery medial thickness at 10 mg/kg, po administered daily for 2 weeks by H and E staining based digital microscopic analysis; format: functional, organism-based
How it was run: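 Hypoxia model in male SD rats (10% O2, 4 weeks) with oral dosing at 10 mg/kg daily for 14 days in 0.5% CMC-Na. Paraffin-embedded lung tissue was cut into 5 µm sections and stained with H&E. Pulmonary artery medial thickness was quantified, n = 5/group.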

Rattus norvegicus [17] = test: Inhibition of vascular remodeling activity in Sprague-Dawley rat model of hypoxia-induced pulmonary artery hypertension assessed as reduction in TGFbeta expression in lungs at 10 mg/kg, po administered daily for 2 weeks by Western blot analysis; format: functional, organism-based
How it was run: (§5)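 Hypoxic PAH model in male SD rats (160-200 g) kept at 10% O2 for 4 weeks. Oral dosing at 10 mg/kg daily for 14 days, suspended in 0.5% CMC-Na; control and hypoxia groups received vehicle only. Lungs homogenized in RIPA with protease and phosphatase inhibitors. 30 µg protein run on 10% SDS-PAGE, then PVDF blotting, with β-actin as loading reference. Three independent runs.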

Rattus norvegicus [18] = test: In vivo inhibition of AMPK in Sprague-Dawley rat model of hypoxia-induced pulmonary artery hypertension assessed as reduction in ACC phosphorylation in lungs at 10 mg/kg, po administered daily for 2 weeks by Western blot analysis; format: functional, organism-based; how it was run: as §5
[19] = Effect on total ACC level in lungs of Sprague-Dawley rat model of hypoxia-induced pulmonary artery hypertension at 10 mg/kg, po administered daily for 2 weeks by Western blot analysis; format: ADME, organism-based; conditions: in vivo, 336 h; how it was run: as §5

Cc1ccccc1COc1nc2c(cc1-c1nc(N)cc(N)n1)c(C)nn2-c1ccccc1
IC50 [1]: 38.5 µM | IC50 [2]: 17 µM | Activity [3]: Active | Activity [4]: 40% | Activity [5]: inactive | IC50 [6]: 34.9 µM | IC50 [7]: 20.8 µM | inhibition [8]: Dose-dependent effect | solubility [9]: 0.034 µg/mL (≈ 0.0777 µM) | solubility [10]: 0.028 µg/mL (≈ 0.064 µM) | half-life at 1.5 µM [11]: 2.08 h | half-life at 1.5 µM [12]: 0.167 h | Activity (Rattus norvegicus [13]): 22 mmHg | inhibition (Rattus norvegicus [14]): Active | inhibition (Rattus norvegicus [15]): Active | inhibition (Rattus norvegicus [16]): Active | inhibition (Rattus norvegicus [17]): Active | inhibition (Rattus norvegicus [18]): Active | Activity [19]: Non-Toxic
